Activity calls are given as the source filed them. The rule behind the calls is not given here.
What was measured:
[1] = target: T1, Protein cereblon/Cyclin-dependent kinase 2/Cyclin-dependent kinase 9 (Homo sapiens, UniProt P24941+P50750+Q96SW2); assay: Protac activity at CRBN/CDK2/CDK9 in AR-negative human PC3 cells assessed as induction of CDK2 protein degradation at 1 uM after 12 hrs by Western blot analysis; format: cell-based; details: PC-3
Summary of the method: (§1)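 PC-3 cells (5 × 10^5 per well) treated 12 h at single concentrations (50 nM, 500 nM, 1, 5 or 30 µM). RIPA lysates (50 µg) run on 10% SDS-PAGE and immunoblotted for CDK2, CDK5, CDK9 with β-tubulin loading control, then detected by chemiluminescence. Band intensities quantified densitometrically.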

[2] = test system: PC-3; assay: Antiproliferative activity against AR-negative human PC3 cells assessed as reduction in cell viability after 5 days by CCK8 assay; format: functional, cell-based; details: PC-3, 120 h
Summary of the method: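 Cells seeded at 3 × 10^3 per well for 24 h, then dosed in 10-point, 3-fold serial dilution from 10 µM. CCK-8 added after 5 days, 4 h at 37 °C, absorbance at 450 nm. IC50 averaged from three separate determinations (at least two independent runs, duplicate wells). PC-3 grown in DMEM/F12 (1:1), LO2 in RPMI 1640, both with 10% FBS.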

[3] = target: T1, Protein cereblon/Cyclin-dependent kinase 2/Cyclin-dependent kinase 9; assay: Protac activity at CRBN/CDK2/CDK9 in AR-negative human PC3 cells assessed as induction of CDK9 protein degradation at 1 uM after 12 hrs by Western blot analysis; format: cell-based; details: PC-3; summary of the method: as §1
[4] = target: T1, Protein cereblon/Cyclin-dependent kinase 2/Cyclin-dependent kinase 9; assay: Protac activity at CRBN/CDK2/CDK9 in AR-negative human PC3 cells assessed as induction of CDK9 protein degradation at 30 uM after 12 hrs by Western blot analysis; format: cell-based; details: PC-3; summary of the method: as §1
[5] = target: T1, Protein cereblon/Cyclin-dependent kinase 2/Cyclin-dependent kinase 9; assay: Protac activity at CRBN/CDK2/CDK9 in AR-negative human PC3 cells assessed as induction of CDK2 protein degradation after 24 hrs by Western blot analysis; format: cell-based; details: PC-3
Summary of the method: (§2)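 PC-3 cells exposed to a degrader concentration series, then immunoblotted for CDK2 and CDK9 versus β-tubulin. The figure legend gives 24 h exposure. DC50 taken as mean of 2 determinations from densitometry.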

[6] = target: T1, Protein cereblon/Cyclin-dependent kinase 2/Cyclin-dependent kinase 9; assay: Protac activity at CRBN/CDK2/CDK9 in AR-negative human PC3 cells assessed as induction of CDK9 protein degradation after 24 hrs by Western blot analysis; format: cell-based; details: PC-3; summary of the method: as §2
[7] = target: T1, Protein cereblon/Cyclin-dependent kinase 2/Cyclin-dependent kinase 9; assay: Protac activity at CRBN/CDK2/CDK9 in AR-negative human PC3 cells assessed as CDK2 degradation at 10 to 10^4 nM after 12 hrs by Western blot analysis; format: cell-based; details: PC-3
[8] = target: T1, Protein cereblon/Cyclin-dependent kinase 2/Cyclin-dependent kinase 9; assay: Protac activity at CRBN/CDK2/CDK9 in AR-negative human PC3 cells assessed as CDK9 degradation at 10 to 10^4 nM after 12 hrs by Western blot analysis; format: cell-based; details: PC-3
[9] = target: T2, Protein cereblon/Cyclin-dependent kinase 2 (Homo sapiens) (UniProt P24941+Q96SW2); assay: Protac activity at CRBN/CDK2 in AR-negative human PC3 cells assessed as induction of CDK2 protein degradation at 50 nM after 12 hrs by Western blot analysis; format: cell-based; details: PC-3; summary of the method: as §1
[10] = target: T3, Protein cereblon/Cyclin-dependent kinase 9 (Homo sapiens) (UniProt P50750+Q96SW2); assay: Protac activity at CRBN/CDK9 in AR-negative human PC3 cells assessed as induction of CDK9 protein degradation at 50 nM after 12 hrs by Western blot analysis; format: cell-based; details: PC-3
Summary of the method: (§3)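 PC-3 cells (DMEM/F12 1:1, 10% FBS, 1% pen/strep, 37 °C, 5% CO2) plated at 5 × 10^5 per well, exposed to compound for 12 h. RIPA lysates with protease inhibitors; 50 µg total protein run on 10% SDS-PAGE, transferred to PVDF, blocked in 5% milk/TBS-T. Probed with anti-CDK9 (1/1000), β-tubulin loading control, HRP secondary, chemiluminescence; bands scored as degradation detected or not.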

[11] = target: T3, Protein cereblon/Cyclin-dependent kinase 9 (Homo sapiens); assay: Protac activity at CRBN/CDK9 in AR-negative human PC3 cells assessed as induction of CDK9 protein degradation at 30 uM after 12 hrs by Western blot analysis; format: cell-based; details: PC-3; summary of the method: as §3
[12] = target: T3, Protein cereblon/Cyclin-dependent kinase 9 (Homo sapiens); assay: Protac activity at CRBN/CDK9 in AR-negative human PC3 cells assessed as induction of CDK9 protein degradation at 1 uM after 12 hrs by Western blot analysis; format: cell-based; details: PC-3; summary of the method: as §3
[13] = target: Protein cereblon/Cyclin-dependent kinase 5 (Homo sapiens) (UniProt Q00535+Q96SW2); assay: Protac activity at CRBN/CDK5 in AR-negative human PC3 cells assessed as induction of CDK5 protein degradation at 1 uM after 12 hrs by Western blot analysis; format: cell-based; details: PC-3; summary of the method: as §1
[14] = target: T2, Protein cereblon/Cyclin-dependent kinase 2 (Homo sapiens); assay: Protac activity at CRBN/CDK2 in AR-negative human PC3 cells assessed as induction of CDK2 protein degradation at 1 uM after 12 hrs by Western blot analysis; format: cell-based; details: PC-3; summary of the method: as §1
[15] = target: T1, Protein cereblon/Cyclin-dependent kinase 2/Cyclin-dependent kinase 9; assay: Protac activity at CRBN/CDK2/CDK9 in AR-negative human PC3 cells assessed as induction of CDK2 protein degradation at 5 uM after 12 hrs by Western blot analysis; format: cell-based; details: PC-3; summary of the method: as §1
[16] = target: T1, Protein cereblon/Cyclin-dependent kinase 2/Cyclin-dependent kinase 9; assay: Protac activity at CRBN/CDK2/CDK9 in AR-negative human PC3 cells assessed as induction of CDK9 protein degradation at 5 uM after 12 hrs by Western blot analysis; format: cell-based; details: PC-3; summary of the method: as §1
[17] = target: T1, Protein cereblon/Cyclin-dependent kinase 2/Cyclin-dependent kinase 9; assay: Protac activity at CRBN/CDK2/CDK9 in AR-negative human PC3 cells assessed as CDK2 degradation at 10^-1 to 10^3 nM after 12 hrs by Western blot analysis; format: cell-based; details: PC-3
[18] = target: T1, Protein cereblon/Cyclin-dependent kinase 2/Cyclin-dependent kinase 9; assay: Protac activity at CRBN/CDK2/CDK9 in AR-negative human PC3 cells assessed as CDK9 degradation at 10^-1 to 10^3 nM after 12 hrs by Western blot analysis; format: cell-based; details: PC-3

T3 sequence (P50750 whole entry, looked up): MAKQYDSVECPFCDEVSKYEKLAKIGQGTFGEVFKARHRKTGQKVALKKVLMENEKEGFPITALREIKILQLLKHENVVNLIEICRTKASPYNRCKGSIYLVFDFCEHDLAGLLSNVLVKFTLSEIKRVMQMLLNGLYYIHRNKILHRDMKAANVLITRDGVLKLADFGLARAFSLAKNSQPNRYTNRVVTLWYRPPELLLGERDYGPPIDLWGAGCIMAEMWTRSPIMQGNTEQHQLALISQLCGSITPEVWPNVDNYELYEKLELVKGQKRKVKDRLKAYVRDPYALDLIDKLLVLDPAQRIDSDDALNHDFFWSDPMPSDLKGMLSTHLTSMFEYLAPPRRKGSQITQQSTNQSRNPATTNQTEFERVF
T3 sequence (Q96SW2 whole entry, looked up): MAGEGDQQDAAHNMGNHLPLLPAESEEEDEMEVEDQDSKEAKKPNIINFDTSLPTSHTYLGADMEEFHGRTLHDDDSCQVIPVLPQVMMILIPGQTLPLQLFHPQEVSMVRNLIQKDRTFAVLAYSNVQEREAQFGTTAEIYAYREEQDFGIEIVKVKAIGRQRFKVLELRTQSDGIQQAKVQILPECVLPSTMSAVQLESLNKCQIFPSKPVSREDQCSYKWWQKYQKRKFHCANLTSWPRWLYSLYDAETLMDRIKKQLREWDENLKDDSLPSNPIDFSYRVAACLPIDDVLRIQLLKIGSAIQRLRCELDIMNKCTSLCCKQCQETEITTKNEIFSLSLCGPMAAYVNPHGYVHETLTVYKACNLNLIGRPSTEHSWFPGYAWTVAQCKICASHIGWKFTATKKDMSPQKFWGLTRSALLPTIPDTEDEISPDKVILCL
Protein cereblon/Cyclin-dependent kinase 5 (Homo sapiens), sequence (Q00535 whole entry, looked up): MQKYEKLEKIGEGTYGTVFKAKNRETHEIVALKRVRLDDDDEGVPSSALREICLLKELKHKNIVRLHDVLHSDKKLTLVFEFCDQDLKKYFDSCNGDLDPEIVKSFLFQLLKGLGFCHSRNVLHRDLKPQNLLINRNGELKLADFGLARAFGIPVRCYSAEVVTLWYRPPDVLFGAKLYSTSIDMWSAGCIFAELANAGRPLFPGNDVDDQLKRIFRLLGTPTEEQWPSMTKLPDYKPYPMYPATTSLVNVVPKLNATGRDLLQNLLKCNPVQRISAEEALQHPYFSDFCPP
Protein cereblon/Cyclin-dependent kinase 5 (Homo sapiens), sequence (Q96SW2 whole entry, looked up): as the sequence (Q96SW2 whole entry, looked up) above

## O=C(COc1cccc2c1C(=O)N(C1CCC(=O)NC1=O)C2=O)NCCCC(=O)N1CCN(Cc2ccc(NC(=O)c3n[nH]cc3Nc3ncnc4[nH]ccc34)cc2)CC1 (stereo unspecified)
[1]
  Activity: Active
[2]
  IC50: 2.21 µM
[3]
  Activity: Active
[4]
  Activity: Active

## O=C(CCC(=O)N1CCN(Cc2ccc(NC(=O)c3n[nH]cc3Nc3ncnc4[nH]ccc34)cc2)CC1)NCCCCCCNC(=O)COc1cccc2c1C(=O)N(C1CCC(=O)NC1=O)C2=O (stereo unspecified)
[5]
  Activity: inactive
[2]
  IC50: 7.3 µM
[6]
  Activity: inactive

## O=C(CCC(=O)N1CCC(NC(=O)c2n[nH]cc2NC(=O)c2c(Cl)cccc2Cl)CC1)NCCNc1cccc2c1C(=O)N(C1CCC(=O)NC1=O)C2=O (stereo unspecified)
[2]
  IC50: 5.95 µM

## CN1C(=O)CCC(N2C(=O)c3cccc(NCCNC(=O)CCC(=O)N4CCN(Cc5ccc(NC(=O)c6n[nH]cc6Nc6ncnc7[nH]ccc67)cc5)CC4)c3C2=O)C1=O (stereo unspecified)
[7]
  Activity: inactive
[8]
  Activity: inactive

## O=C(CCC(=O)N1CCN(Cc2ccc(NC(=O)c3n[nH]cc3Nc3ncnc4[nH]ccc34)cc2)CC1)NCCCCCCNc1cccc2c1C(=O)N(C1CCC(=O)NC1=O)C2=O (stereo unspecified)
[9]
  Activity: Active
[10]
  Activity: Active
[11]
  Activity: Active
[2]
  IC50: 3.6 µM
[12]
  Activity: Active

## O=C(CCC(=O)N1CCC(NC(=O)c2n[nH]cc2NC(=O)c2c(Cl)cccc2Cl)CC1)NCCCCNc1cccc2c1C(=O)N(C1CCC(=O)NC1=O)C2=O (stereo unspecified)
[2]
  IC50: 23.3 µM

## O=C(CCC(=O)N1CCC(NC(=O)c2n[nH]cc2NC(=O)c2c(Cl)cccc2Cl)CC1)NCCCCCCNC(=O)COc1cccc2c1C(=O)N(C1CCC(=O)NC1=O)C2=O (stereo unspecified)
[2]
  IC50: 1.31 µM

## O=C(COc1cccc2c1C(=O)N(C1CCC(=O)NC1=O)C2=O)NCCOCCOCC(=O)N1CCN(Cc2ccc(NC(=O)c3n[nH]cc3Nc3ncnc4[nH]ccc34)cc2)CC1 (stereo unspecified)
[9]
  Activity: Active
[10]
  Activity: Active
[11]
  Activity: Active
[2]
  IC50: 3.54 µM
[12]
  Activity: Active

## O=C(COc1cccc2c1C(=O)N(C1CCC(=O)NC1=O)C2=O)NCCCCCC(=O)N1CCC(NC(=O)c2n[nH]cc2NC(=O)c2c(Cl)cccc2Cl)CC1 (stereo unspecified)
[13]
  Activity: inactive
[14]
  Activity: Active
[15]
  Activity: Active
[12]
  Activity: inactive
[4]
  Activity: Active
[16]
  Activity: Active

## O=C(CCC(=O)N1CCN(Cc2ccc(NC(=O)c3n[nH]cc3Nc3ncnc4[nH]ccc34)cc2)CC1)NCCNc1cccc2c1CN(C1CCC(=O)NC1=O)C2=O (stereo unspecified)
[17]
  Activity: Active
[18]
  Activity: Active

## O=C(COc1cccc2c1C(=O)N(C1CCC(=O)NC1=O)C2=O)NCCCCCC(=O)N1CCN(Cc2ccc(NC(=O)c3n[nH]cc3Nc3ncnc4[nH]ccc34)cc2)CC1 (stereo unspecified)
[9]
  Activity: Active
[1]
  Activity: Active
[10]
  Activity: Active
[2]
  IC50: 0.54 µM
[3]
  Activity: Active
[4]
  Activity: Active

— ChEMBL document CHEMBL4602651, “Development of selective mono or dual PROTAC degrader probe of CDK isoforms” (Eur J Med Chem, 2020)
